This is an account of results in ChEMBL document CHEMBL4477181, “Bioactive Octahydroxylated C21 Steroids from the Root Bark of Lycium chinense” (2016).

Structures are written as SMILES. The source made the active and inactive calls. No cut-off for these calls is given here.

The test system of test [1] is CHO. Description: Induction of autophagy in CHO cells expressing GFP-LC3 assessed as GFP-LC3-2 accumulation at 25 uM measured after 8 hrs in presence of bafilomycin A1 by flow cytometry. The format is functional, cell-based. As to conditions: Cricetulus griseus. The gist of the method: (§1)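 CHO cells stably expressing GFP-LC3 (selected in 1 mg/mL G418, maintained in DMEM/10% FBS with 800 μg/mL G418) were grown overnight. They were then treated in triplicate at 10, 25 or 50 μM for 8 h, with 20 μM curcumin as the positive control, alone or with 0.1 μM bafilomycin A1. Cells were trypsinised, washed, saponin-permeabilised, and fluorescence at 488 nm read by flow cytometry (>15,000 events).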
A general note: A flow cytometer gives signals particle by particle.

In test [2] the test system is CHO. Description: Induction of autophagy in CHO cells expressing GFP-LC3 assessed as GFP-LC3-2 accumulation at 25 uM measured after 8 hrs by flow cytometry. It is filed as functional, Cricetulus griseus. The gist of the method: as §1
For test [3], the system named is MIN6. Description: Protective activity against palmitic acid-induced injury in mouse MIN6 cells assessed as increase in cell proliferation at 5 uM measured after 24 hrs by CCK8 assay. It is filed as functional. Summed up: (§2)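 Mouse MIN6 β-cells were kept in DMEM (25 mM glucose, 50 μM β-mercaptoethanol, 10% FBS) and grown 24 h on poly-L-lysine to 80–90% confluency. They were then exposed 24 h in serum-free DMEM to 0.4 mM palmitic acid (final) plus compound in 0.1% DMSO (final); liraglutide was the reference. Read-out was CCK-8 absorbance at 450 nm, blank-corrected. Proliferation (%) = (OD sample − OD model)/OD model × 100.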
A general note: Formazan colour is commonly taken as a measure of viable cells.

Test [4] relates to MIN6. Description: Protective activity against palmitic acid-induced injury in mouse MIN6 cells assessed as increase in cell proliferation measured after 24 hrs by CCK8 assay. It is filed as functional, cell-based. The gist of the method: as §2
For test [5], the system named is MIN6. The experiment in a line: Protective activity against palmitic acid-induced injury in mouse MIN6 cells assessed as increase in cell proliferation at 1 uM measured after 24 hrs by CCK8 assay. The format is functional. The gist of the method: as §2
For test [6], the system named is MIN6. Description: Protective activity against palmitic acid-induced injury in mouse MIN6 cells assessed as increase in cell proliferation at 10 uM measured after 24 hrs by CCK8 assay. The format is functional. Summed up: as §2
Test [7] relates to CHO. The experiment in a line: Induction of autophagy in CHO cells expressing GFP-LC3 assessed as GFP-LC3-2 accumulation at 20 uM measured after 8 hrs by flow cytometry relative to control. The format is functional, Cricetulus griseus. Summed up:
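CHO cells stably expressing GFP-LC3 (clones selected in 1 mg/mL G418) were kept in DMEM with 10% FBS and 800 μg/mL G418, seeded in 24-well plates and grown overnight. They were treated in triplicate for 8 h, with untreated cells as blank and 20 μM curcumin as positive control. Cells were trypsinized, washed with PBS then 0.1% saponin/PBS, and fluorescence at 488 nm was read by flow cytometry (>15,000 events).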

The subject of test [8] is MIN6. Description: Protective activity against palmitic acid-induced injury in mouse MIN6 cells assessed as increase in cell proliferation at 5 and 10 uM measured after 24 hrs by CCK8 assay relative to DMSO control. It is filed as functional. Summed up:
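MIN6 mouse β cells grown in DMEM (25 mM glucose, 10% FBS, β-mercaptoethanol) on poly-L-lysine plates to 80−90% confluency, then exposed 24 h in serum-free DMEM to 0.4 mM palmitic acid (final) plus compound in 0.1% DMSO (final). CCK-8 absorbance read at 450 nm, with compound-only blanks. Proliferation change = (OD sample − OD model)/OD model × 100.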

`CO[C@H]1C[C@H](O[C@H]2[C@@H](O)C[C@H](O[C@H]3CC[C@]4(C)[C@H]5C[C@@H](OC(=O)/C=C/C=C/c6ccccc6)[C@@]6(C)[C@](O)(CC[C@@]6(O)[C@H](C)O)[C@]5(O)C[C@@H](O)[C@@]4(O)C3)O[C@@H]2C)O[C@H](C)[C@H]1O[C@H]1C[C@@H](OC)[C@H](O)[C@@H](C)O1`: the result with CHO [1] was Active. Also, the “fold change (FC)” value in the test on CHO [2] turned out to be 2.5.
For the molecule `C[C@H](O)[C@]1(O)CC[C@@]2(O)[C@]1(C)[C@H](OC(=O)/C=C/C=C/c1ccccc1)C[C@@H]1[C@@]3(C)CC[C@H](O[C@H]4C[C@H](O)[C@H](O)[C@@H](C)O4)C[C@]3(O)[C@H](O)C[C@]12O`, the Activity in the test with MIN6 [3] is 4%; in the test on MIN6 [4] it was “Dose-dependent effect”; in the test with MIN6 [5], 1.5%; in the test on MIN6 [6], 11.2%.
Regarding `CO[C@H]1C[C@H](O[C@@H]2[C@@H](C)O[C@@H](O[C@H]3[C@@H](O)C[C@H](O[C@H]4CC[C@]5(C)[C@H]6C[C@@H](OC(=O)/C=C/C=C/c7ccccc7)[C@@]7(C)[C@](O)(CC[C@@]7(O)[C@H](C)O)[C@]6(O)C[C@@H](O)[C@@]5(O)C4)O[C@@H]3C)C[C@H]2OC)O[C@H](C)[C@H]1O[C@H]1C[C@@H](OC)[C@H](O)[C@@H](C)O1`, the result with CHO [1] was Active. The “fold change (FC)” value with CHO [2] came out at 1.3.
In the case of `COc1cc(/C=C/C(=O)CC(=O)/C=C/c2ccc(O)c(OC)c2)ccc1O` [CURCUMIN], in the test on CHO [7], the “fold change (FC)” value turned out to be 1.7.
As to `CO[C@H]1C[C@H](O[C@H]2[C@@H](O)C[C@H](O[C@H]3CC[C@]4(C)[C@H]5C[C@@H](OC(=O)/C=C/C=C/c6ccccc6)[C@@]6(C)[C@](O)(CC[C@@]6(O)[C@H](C)O)[C@]5(O)C[C@H](O)[C@@]4(O)C3)O[C@@H]2C)O[C@H](C)[C@H]1O[C@H]1C[C@@H](OC)[C@H](O)[C@@H](C)O1`, in the test with CHO [1], the outcome was Active. Moreover, the “fold change (FC)” value in the test with CHO [2] is reported as 3.1.
With `CCCCCCCCCCCCCCCC(=O)N[C@@H](CCC(=O)NCCCC[C@H](NC(=O)[C@H](C)NC(=O)[C@H](C)NC(=O)[C@H](CCC(N)=O)NC(=O)CNC(=O)[C@H](CCC(=O)O)NC(=O)[C@H](CC(C)C)NC(=O)[C@H](Cc1ccc(O)cc1)NC(=O)[C@H](CO)NC(=O)[C@H](CO)NC(=O)[C@@H](NC(=O)[C@H](CC(=O)O)NC(=O)[C@H](CO)NC(=O)[C@@H](NC(=O)[C@H](Cc1ccccc1)NC(=O)[C@@H](NC(=O)CNC(=O)[C@H](CCC(=O)O)NC(=O)[C@H](C)NC(=O)[C@@H](N)Cc1cnc[nH]1)[C@@H](C)O)[C@@H](C)O)C(C)C)C(=O)N[C@@H](CCC(=O)O)C(=O)N[C@@H](Cc1ccccc1)C(=O)N[C@H](C(=O)N[C@@H](C)C(=O)N[C@@H](Cc1c[nH]c2ccccc12)C(=O)N[C@@H](CC(C)C)C(=O)N[C@H](C(=O)N[C@@H](CCCNC(=N)N)C(=O)NCC(=O)N[C@@H](CCCNC(=N)N)C(=O)NCC(=O)O)C(C)C)[C@@H](C)CC)C(=O)O` [LIRAGLUTIDE], the Activity in the test with MIN6 [5] was 19.1%.
Take `CO[C@H]1C[C@H](O[C@H]2[C@@H](O)C[C@H](O[C@H]3CC[C@]4(C)[C@H]5C[C@@H](OC(=O)/C=C/C=C/c6ccccc6)[C@@]6(C)[C@](O)(CC[C@@]6(O)[C@H](C)O)[C@]5(O)C[C@@H](O)[C@@]4(O)C3)O[C@@H]2C)O[C@H](C)[C@H]1O`: the Activity with MIN6 [3] was 81.7%; in the test on MIN6 [4], “Dose-dependent effect”; with MIN6 [5], 0.2%; with MIN6 [6] it was 87.7%. Besides, the result in the test on CHO [1] was Active. Besides, the “fold change (FC)” value was determined as 2 in the test on MIN6 [8] and 2.1 in the test with CHO [2].
Turning to `C[C@H](O)[C@]1(O)CC[C@@]2(O)[C@]1(C)[C@H](OC(=O)/C=C/C=C/c1ccccc1)C[C@@H]1[C@@]3(C)CC[C@H](O)C[C@]3(O)[C@H](O)C[C@]12O`, the Activity was 4.2% in the test with MIN6 [3], “Dose-dependent effect” in the test with MIN6 [4], -3.1% in the test with MIN6 [5] and 8.8% in the test on MIN6 [6].
